Legend:
SARS-CoV-2 spike RBD = SARS-CoV-2 spike RBD (Severe acute respiratory syndrome coronavirus 2, UniProt P0DTC2)
siRNA = experiment: Electrophoretic mobility shift assay; type: binding; conditions: pH 7
How it was run: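 Negative-control siRNA mixed with peptide at 1:20–1:100 siRNA:peptide molar ratios in RNase-free water, then incubated 1 h at 4, 25, 37 or 50 °C to encapsulate. For competition, DSS, 8 M urea stock or 20% NaCl stock was added before or after encapsulation. Complexes were run in dye-free glycerol loading buffer (5% final) on 4% agarose gels stained with ethidium bromide.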

Integrin α2 (ITGA2) = Integrin α2 (ITGA2) (Homo sapiens, UniProt P17301); experiment: Direct ELISA on HE25-coated plates, ITGA2; type: binding; conditions: negative control receptor
Chain of Integrin α2 (ITGA2) (P17301 30-1132 limits assumed): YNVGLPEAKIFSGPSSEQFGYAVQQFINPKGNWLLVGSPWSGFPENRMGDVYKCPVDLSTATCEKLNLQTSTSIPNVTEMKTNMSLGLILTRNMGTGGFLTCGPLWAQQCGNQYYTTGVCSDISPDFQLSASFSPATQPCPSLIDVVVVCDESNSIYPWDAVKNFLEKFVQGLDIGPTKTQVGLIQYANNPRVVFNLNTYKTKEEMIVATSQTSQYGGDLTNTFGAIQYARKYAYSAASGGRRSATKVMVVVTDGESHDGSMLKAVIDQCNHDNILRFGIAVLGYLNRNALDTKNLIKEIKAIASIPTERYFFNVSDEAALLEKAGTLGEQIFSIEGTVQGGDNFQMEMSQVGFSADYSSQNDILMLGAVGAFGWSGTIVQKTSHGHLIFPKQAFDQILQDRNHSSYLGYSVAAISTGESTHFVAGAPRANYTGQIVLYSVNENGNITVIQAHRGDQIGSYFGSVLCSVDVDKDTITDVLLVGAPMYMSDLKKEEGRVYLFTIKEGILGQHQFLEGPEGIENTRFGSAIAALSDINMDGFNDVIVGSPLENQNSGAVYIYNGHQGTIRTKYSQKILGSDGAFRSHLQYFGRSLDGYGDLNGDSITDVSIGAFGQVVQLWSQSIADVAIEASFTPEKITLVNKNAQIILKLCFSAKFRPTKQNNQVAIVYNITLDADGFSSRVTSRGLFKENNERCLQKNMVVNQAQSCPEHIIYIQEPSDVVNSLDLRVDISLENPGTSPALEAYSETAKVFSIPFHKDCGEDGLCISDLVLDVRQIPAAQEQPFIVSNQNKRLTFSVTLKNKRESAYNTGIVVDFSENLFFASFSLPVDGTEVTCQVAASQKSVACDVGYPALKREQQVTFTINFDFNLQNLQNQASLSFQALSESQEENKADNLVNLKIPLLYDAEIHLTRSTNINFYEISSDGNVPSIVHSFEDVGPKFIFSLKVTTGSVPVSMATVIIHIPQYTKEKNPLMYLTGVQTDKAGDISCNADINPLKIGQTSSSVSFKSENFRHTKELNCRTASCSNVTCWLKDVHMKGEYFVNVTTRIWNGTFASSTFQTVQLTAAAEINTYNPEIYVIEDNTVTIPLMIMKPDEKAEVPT

“stearyl-HEHHEHHEHEHGFLGRVRVLRGDKW-amide [HE25]” was tested, and the “binding of spike RBD to HE25-coated plates” value (SARS-CoV-2 spike RBD) was “recognized”, the “effect of DSS on binding and preformed complex” value (siRNA; EMSA competition, 20 mg/mL DSS before or after encapsulation, 50°C, molar ratio 1:100) was “interfere with the binding and disassemble the preformed complex” and the “effect of urea on binding and preformed complex” value (siRNA; EMSA competition, 1.6 M urea before or after encapsulation, 50°C, molar ratio 1:100) was “hindered initial binding but did not affect the ones formed”. The “effect of NaCl on binding and disassembly” value (siRNA; EMSA competition, 4% NaCl before or after encapsulation, 50°C, molar ratio 1:100) was “no notable effect on either binding or disassembly”, the “effect of urea on binding” value (siRNA; EMSA competition, urea, 4°C, molar ratio 1:100) was “not observed before encapsulation” and the “encapsulation efficiency at 50°C” value (siRNA; EMSA, 50°C) was “significantly increases”. The “binding of ITGA2 to HE25” value (Integrin α2 (ITGA2)) was “did not efficiently bind”.
